Measured values taken from publication PMC4539245 (Nature chemical biology, 2013).

Tests used:
[1] = tested on: Kv1.5 mutant channels; assay: TEVC in Xenopus oocytes, Kv1.5 scanning mutants; format: cell-based, human
[2] = biological target: Kv1.5 channels (Homo sapiens, UniProt P22460); format: cell-based
[3] = tested on: Kv1.3; conditions: read-out: IC50 for block of Kv1.3; cited from earlier work
[4] = biological target: T1, Kv2.1 (Homo sapiens, UniProt Q14721); assay: TEVC in Xenopus oocytes, Kv2.1 wild type; format: cell-based; conditions: read-out: IC50 for Kv2.1
T1 sequence (Q14721 1-858): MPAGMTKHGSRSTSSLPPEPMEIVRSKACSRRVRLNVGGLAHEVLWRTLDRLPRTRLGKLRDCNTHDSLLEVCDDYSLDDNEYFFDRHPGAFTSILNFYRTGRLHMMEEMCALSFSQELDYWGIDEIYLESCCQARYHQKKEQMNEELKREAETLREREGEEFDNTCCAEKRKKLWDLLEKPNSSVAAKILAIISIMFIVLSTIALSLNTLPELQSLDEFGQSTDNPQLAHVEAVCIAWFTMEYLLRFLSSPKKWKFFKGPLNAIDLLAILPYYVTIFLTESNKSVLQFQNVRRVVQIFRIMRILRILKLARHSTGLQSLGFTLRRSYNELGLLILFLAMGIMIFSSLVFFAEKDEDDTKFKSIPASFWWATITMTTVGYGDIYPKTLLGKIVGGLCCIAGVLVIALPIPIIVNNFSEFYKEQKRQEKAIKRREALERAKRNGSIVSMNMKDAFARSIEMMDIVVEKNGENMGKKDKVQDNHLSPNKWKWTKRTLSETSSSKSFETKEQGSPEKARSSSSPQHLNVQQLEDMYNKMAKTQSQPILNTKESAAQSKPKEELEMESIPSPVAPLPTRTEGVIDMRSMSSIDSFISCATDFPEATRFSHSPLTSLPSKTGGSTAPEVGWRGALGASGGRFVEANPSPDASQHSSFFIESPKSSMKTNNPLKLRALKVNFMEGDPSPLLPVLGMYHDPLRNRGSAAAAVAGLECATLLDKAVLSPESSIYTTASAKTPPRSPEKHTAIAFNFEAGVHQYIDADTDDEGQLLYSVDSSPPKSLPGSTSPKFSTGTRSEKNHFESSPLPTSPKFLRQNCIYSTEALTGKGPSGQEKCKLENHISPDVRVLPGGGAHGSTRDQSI
Procedure, shortened: (§1)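 Stage IV–V X. laevis oocytes cultured at 18 °C for 1–13 d in HEPES-buffered saline, pH 7.4, with gentamycine and pyruvate. Two-electrode voltage clamp in modified ND96 (4 mM KCl, pH 7.5). Currents were evoked by 2-s pulses to +40 mV every 10 s from −80 mV. Compound was taken from a 10 mM DMSO stock.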

[5] = tested on: Kv1.5; conditions: read-out: IC50 for block of Kv1.5; cited from earlier work
[6] = tested on: Kv2.1 SP+CC mutant; assay: TEVC in Xenopus oocytes, Kv2.1 SP+CC six-fold mutant; format: cell-based
Procedure, shortened: as §1

[7] = tested on: Kv1.5 A503L mutant; assay: TEVC in Xenopus oocytes, Kv1.5 A503L mutant; format: cell-based, human; conditions: versus wild-type Kv1.5
[8] = tested on: Kv1.1, Kv1.2, Kv1.5 and Kv1.6 versus Kv2.1, Kv3.1 and Kv4.3; assay: TEVC in Xenopus oocytes, block of different Kv channels; format: cell-based; conditions: 500 nM Psora-4, +40 mV
Procedure, shortened: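 Channels expressed in Xenopus oocytes and recorded by two-electrode voltage clamp in modified ND96 (96 mM NaCl, 4 mM KCl, 5 mM HEPES, pH 7.5). Cells were held at −80 mV and stepped to +40 mV for 2 s every 10 s. Test compound was applied at 500 nM from a 10 mM DMSO stock, and block was analysed at +40 mV.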

[9] = tested on: Kv3.1; conditions: cited from earlier work

Kv1.5 channels, sequence (P22460 whole entry): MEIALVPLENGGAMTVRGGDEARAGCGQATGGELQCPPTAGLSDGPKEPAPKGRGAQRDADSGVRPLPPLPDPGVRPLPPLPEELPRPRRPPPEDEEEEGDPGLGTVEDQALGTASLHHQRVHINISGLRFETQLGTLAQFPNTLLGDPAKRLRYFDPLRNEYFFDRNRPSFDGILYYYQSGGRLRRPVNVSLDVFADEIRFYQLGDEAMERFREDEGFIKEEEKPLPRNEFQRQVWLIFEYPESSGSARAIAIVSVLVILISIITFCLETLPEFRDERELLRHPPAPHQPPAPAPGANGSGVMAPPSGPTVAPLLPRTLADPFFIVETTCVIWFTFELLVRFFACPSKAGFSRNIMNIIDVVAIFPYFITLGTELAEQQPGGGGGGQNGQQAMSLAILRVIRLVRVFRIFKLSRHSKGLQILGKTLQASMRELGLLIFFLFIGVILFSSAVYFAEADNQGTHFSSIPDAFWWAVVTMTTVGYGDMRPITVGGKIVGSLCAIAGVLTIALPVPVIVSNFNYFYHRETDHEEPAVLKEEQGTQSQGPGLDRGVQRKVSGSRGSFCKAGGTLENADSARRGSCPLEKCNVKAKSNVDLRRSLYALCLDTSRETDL

Which “inhibition of S4 and S4-S5 linker mutants” value ([1]; control pore blocker, side-pocket mutants) does the source give for `CCCCN1CCCCC1C(=O)Nc1c(C)cccc1C` (centres unmarked) [bupivacaine] here?
The value was “None of the mutations in the S4 segment or the S4–S5 linker reduced bupivacaine inhibition”.

Which results are given for `CC[N+](CC)(CC)CC` [TEA, tetraethyl-ammonium]?
effect on inhibition by 100 nM Psora-4 [2]: prevented the otherwise complete inhibition; effect on kinetics of Psora-4 block [2]: slowed the kinetics of block

With `O=c1ccc2c(OCCCCc3ccccc3)c3ccoc3cc2o1` [Psora-4] as the compound, how does the IC50 [3] read?
Its IC50 is […].

And the “increase of IC50 by S4, S4-S5 linker and S5 mutations” value ([1]; side-pocket hits versus wild-type Kv1.5)?
Its value is “up to 276 fold”.

What about the IC50 [4] of the same compound?
Its IC50 is ~3900 nM.

And the IC50 ([6]; read-out: IC50 for Kv2.1 SP+CC, six-fold mutant)?
The IC50 was 580 nM.

And the “increase of IC50 for A503L mutant” value [7]?
The value was ~100 fold.

What about the “sensitivity of Kv1 subfamily members versus Kv2.1, Kv3.1 and Kv4.3” value [8] of the same compound?
The value was “much more sensitive”.

And the “block of other K+ channels including Kv3.1” value [9]?
Its value is “micromolar range”.

For `CCCCC[N+](CCCCC)(CCCCC)CCCCC` [TPA, tetrapentyl-ammonium], which “competition with Psora-4 in the central cavity” value ([2]; TPA pre-applied, same conditions as TEA) is on record?
Its value is “no apparent competition”.
